Test results from ChEMBL document CHEMBL1157473, “Identification of 4-benzylamino-2-[(4-morpholin-4-ylphenyl)amino]pyrimidine-5-carboxamide derivatives as potent and orally bioavailable STAT6 inhibitors” (Bioorg Med Chem, 2008).

How the values were obtained:
[1] = molecular target: T1, Signal transducer and activator of transcription 6 (Homo sapiens, UniProt P42226); assay: Inhibition of STAT6 activation in FW4 reporter cells; assay type: cell-based
T1 sequence (P42226 whole entry): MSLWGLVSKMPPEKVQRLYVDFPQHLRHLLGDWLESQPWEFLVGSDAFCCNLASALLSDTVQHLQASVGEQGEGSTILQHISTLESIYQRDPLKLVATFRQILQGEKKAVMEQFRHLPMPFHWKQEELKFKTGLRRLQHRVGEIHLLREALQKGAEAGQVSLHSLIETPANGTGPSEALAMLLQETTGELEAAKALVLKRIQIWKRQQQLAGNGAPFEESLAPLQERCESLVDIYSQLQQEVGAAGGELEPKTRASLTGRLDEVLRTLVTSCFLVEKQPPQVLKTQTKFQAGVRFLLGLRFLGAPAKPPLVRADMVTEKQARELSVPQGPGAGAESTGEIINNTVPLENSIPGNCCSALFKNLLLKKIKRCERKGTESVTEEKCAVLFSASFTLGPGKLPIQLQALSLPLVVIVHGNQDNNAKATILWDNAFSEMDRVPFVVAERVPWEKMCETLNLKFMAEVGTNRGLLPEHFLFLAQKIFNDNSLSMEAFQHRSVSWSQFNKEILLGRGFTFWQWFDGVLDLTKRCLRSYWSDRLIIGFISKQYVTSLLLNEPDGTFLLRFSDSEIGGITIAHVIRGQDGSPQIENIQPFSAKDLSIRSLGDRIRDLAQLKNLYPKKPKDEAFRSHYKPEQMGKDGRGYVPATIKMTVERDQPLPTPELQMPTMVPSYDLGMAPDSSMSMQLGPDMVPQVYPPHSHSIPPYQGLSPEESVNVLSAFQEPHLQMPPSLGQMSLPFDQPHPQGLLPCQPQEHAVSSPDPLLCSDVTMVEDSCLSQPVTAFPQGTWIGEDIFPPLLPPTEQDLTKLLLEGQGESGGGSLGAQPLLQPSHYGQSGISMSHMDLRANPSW

[2] = Clearance in BALB/c mouse at 1 mg/kg, iv; assay type: ADME, organism-based; parameters: dose 1 mg/kg, route intravenous; details: in vivo
Method in brief: (§1)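 Overnight-fasted 8-week-old female Balb/c mice were given 1 mg/kg by tail-vein injection at 10 mL/kg, in a Cremophor EL/saline-based vehicle. Plasma was extracted by solid-phase extraction and analysed by HPLC-MS-MS.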

[3] = Half life in BALB/c mouse at 1 mg/kg, iv; assay type: ADME, organism-based; parameters: dose 1 mg/kg, route intravenous; details: in vivo; method in brief: as §1
[4] = Volume of distribution in BALB/c mouse at 1 mg/kg, iv; assay type: ADME, organism-based; parameters: dose 1 mg/kg, route intravenous; details: in vivo; method in brief: as §1
[5] = Oral bioavailability in BALB/c mouse at 3 mg/kg; assay type: ADME, organism-based; details: in vivo
Method in brief: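 Mice were 8-week-old female Balb/c, fasted overnight, given 3 mg/kg po in 0.5% methylcellulose (10 mL/kg), with 1 mg/kg iv as reference. Vena cava blood was collected at 0.25 to 24 h. Plasma was extracted by solid-phase extraction and quantified by HPLC-MS-MS.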

[6] = Oral bioavailability in BALB/c mouse at 10 mg/kg; assay type: ADME, organism-based; details: in vivo
Method in brief: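 Oral dose of 10 mg/kg in 0.5% methylcellulose (10 mL/kg) to overnight-fasted 8-week-old female Balb/c mice, against a 1 mg/kg iv dose. Blood was sampled from the vena cava at 0.25 to 24 h. Plasma was assayed by solid-phase extraction and HPLC-MS-MS.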

[7] = Dissociation constant, pKa of the compound; assay type: physicochemical

SMILES	IC50 [1] [nM]	further results
NC(=O)c1cnc(Nc2ccc(N3CCC(O)C3)cc2)nc1NCc1ccccc1 (stereo not drawn)	98	–
NC(=O)c1cnc(Nc2ccc(N3CCCC3)cc2)nc1NCc1ccccc1	650	–
NC(=O)c1cnc(Nc2ccc(N3CCCCC3)cc2)nc1NCc1ccccc1	120	–
NC(=O)c1cnc(Nc2ccc(CCO)cc2)nc1NCc1ccccc1	95	–
NC(=O)c1cnc(Nc2ccc(CCCO)cc2)nc1NCc1ccccc1	81	–
NC(=O)c1cnc(Nc2ccc(N3CCOCC3)cc2)nc1NCc1ccc(F)cc1	650	–
NC(=O)c1cnc(Nc2ccc(N3CCOCC3)cc2)nc1NCc1ccccc1	–	clearance [2]: 59.6 mL/min/kg; half-life [3]: 45.6 min; Vd [4]: 3.91 L/kg; bioavailability [5]: 30%
NC(=O)c1cnc(Nc2ccc(N3CCOCC3)cc2)nc1NCc1cccc(Cl)c1	36	–
NC(=O)c1cnc(Nc2ccc(N3CCOCC3)cc2)nc1NCc1cccc(C(F)(F)F)c1	130	–
NC(=O)c1cnc(Nc2ccc(N3CCOCC3)cc2)nc1NCc1ccccc1N	310	–
NC(=O)c1cnc(Nc2ccc(N3CCOCC3)cc2)nc1NCc1ccc(F)cc1F	310	–
CS(=O)(=O)c1ccccc1CNc1nc(Nc2ccc(N3CCOCC3)cc2)ncc1C(N)=O	2000	–
NC(=O)c1cnc(NCCc2cc(Cl)c(O)c(Cl)c2)nc1NCc1ccccc1	61	clearance [2]: 168 mL/min/kg; half-life [3]: 3.6 min; Vd [4]: 0.931 L/kg; bioavailability [6]: 1%
NC(=O)c1cnc(Nc2ccc(N3CCOCC3)cc2)nc1NCc1ccccc1[N+](=O)[O-]	38	–
CC(=O)Nc1ccccc1CNc1nc(Nc2ccc(N3CCOCC3)cc2)ncc1C(N)=O	5200	–
Oc1c(Cl)cccc1Cl [2,6-DICHLOROPHENOL]	–	pKa [7]: 7.15
Oc1ccccc1Cl [2-CHLOROPHENOL]	–	pKa [7]: 9.13

Now from value to compound, other results behind:

IC50 [1] [nM]	SMILES	further results
8.2	COc1ccccc1CNc1nc(Nc2ccc(N3CCOCC3)cc2)ncc1C(N)=O	–
6.2	CN1CCN(c2ccc(Nc3ncc(C(N)=O)c(NCc4ccccc4)n3)cc2)CC1	–
1.4	NC(=O)c1cnc(Nc2ccc(N3CCOCC3)cc2)nc1NCc1ccccc1F	–
7	NC(=O)c1cnc(Nc2ccc(N3CCNCC3)cc2)nc1NCc1ccccc1	–
22	NC(=O)c1cnc(Nc2ccc(N3CCOCC3)cc2)nc1NCc1ccccc1O	–
7.9	NC(=O)c1cnc(Nc2ccc(N3CCOCC3)cc2)nc1NCc1ccccc1Cl	–
25	COc1cccc(CNc2nc(Nc3ccc(N4CCOCC4)cc3)ncc2C(N)=O)c1	–
23	CSc1ccccc1CNc1nc(Nc2ccc(N3CCOCC3)cc2)ncc1C(N)=O	–
5.5	NC(=O)c1cnc(Nc2ccc(N3CCOCC3)cc2)nc1NCc1cc(F)cc(F)c1	–
19	NC(=O)c1cnc(Nc2ccc(N3CCOCC3)cc2)nc1NCc1cccc(O)c1	–
1.6	NC(=O)c1cnc(Nc2ccc(N3CCOCC3)cc2)nc1NCc1cc(F)ccc1F	–
25	NC(=O)c1cnc(Nc2ccc(N3CCOCC3)cc2)nc1NCc1ccccc1C(F)(F)F	–
11	Cc1ccccc1CNc1nc(Nc2ccc(N3CCOCC3)cc2)ncc1C(N)=O	–
1.8	NC(=O)c1cnc(Nc2ccc(N3CCOCC3)cc2)nc1NCc1cccc(F)c1	–
17	CN1CCC(c2ccc(Nc3ncc(C(N)=O)c(NCc4ccccc4)n3)cc2)CC1	–
16	NC(=O)c1cnc(Nc2ccc(N3CCC(O)CC3)cc2)nc1NCc1ccccc1	–
1.8	NC(=O)c1cnc(Nc2ccc(N3CCOCC3)cc2)nc1NCc1cc(F)cc(F)c1F	–
2.2	NC(=O)c1cnc(Nc2ccc(N3CCOCC3)cc2)nc1NCc1c(F)cccc1F	–
2.1	NC(=O)c1cnc(Nc2ccc(N3CCOCC3)cc2)nc1NCc1cccc(F)c1F	–
